Source: paper PMC6370461 (ACS chemical biology, 2018)

Experiments:
Human DJ-1 [1] = molecular target: T1, Human DJ-1 (Homo sapiens, UniProt Q99497); assay: Thermal stability of DJ-1 by DSF; format: binding; conditions: DJ-1 10 μM, compound 50 μM
T1 sequence (Q99497 1-189): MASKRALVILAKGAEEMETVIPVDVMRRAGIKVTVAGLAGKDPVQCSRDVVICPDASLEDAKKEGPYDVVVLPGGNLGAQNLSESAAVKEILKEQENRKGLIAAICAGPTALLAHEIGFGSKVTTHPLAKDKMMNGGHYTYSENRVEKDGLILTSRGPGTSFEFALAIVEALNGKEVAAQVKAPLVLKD
Summary of the method: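 Tag-free DJ-1 (10 μM) with compound (50 μM) in PBS, 0.01% Tween 20 and 2.5% DMSO, with SYPRO Orange dye (excitation 470 nm, emission 570 nm). Samples were heated from 30 to 85 °C at 2 °C/min. TM was taken from the inflection point of the derivative unfolding curve and compared with unbound protein.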

DJ-1 in HEK293 cells = assay: Glyoxalase/deglycase activity in cells: CML-modified proteins by western blot; format: cell-based, human; conditions: glyoxal 2 mM
Summary of the method: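 HEK293 cells (2×10^5 per 6 cm dish) were cultured 3 days in DMEM with 10% FBS, then starved 20 h in 1% FBS. Treatment was 3 h in DMEM with 1% FBS, 0.2% DMSO and compound, with or without glyoxal (2 mM). Lysates underwent SDS-PAGE, nitrocellulose transfer and immunoblotting for carboxymethyl lysine, DJ-1 and β-actin, detected with HRP secondaries.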

DJ-1 in HeLa cells [2] = molecular target: T2, DJ-1 in HeLa cells (Homo sapiens, UniProt Q99497); assay: CML-modified protein by western blot in HeLa cells; format: cell-based; conditions: highest concentration employed
T2 sequence (Q99497 1-189): T1 sequence (Q99497 1-189)
Summary of the method: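 HeLa cells (1.5×10^5 per well) were grown 24 h in DMEM with 10% FBS, starved 20 h in 0.5% FBS, then exposed 3 h to compound in 0.5% FBS with 0.2% DMSO. DJ-1 knockout HeLa cells were also used. RIPA lysates went to SDS-PAGE and nitrocellulose. The anti-CML blot was read by HRP chemiluminescence; DJ-1 and β-actin were detected by Cy5 fluorescence.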

DJ-1 in HeLa cells [3] = molecular target: T2, DJ-1 in HeLa cells; assay: Cellular thermal shift assay; format: cell-based; conditions: thermal treatment at 63 °C
Human DJ-1 [4] = molecular target: T1, Human DJ-1; assay: In vitro glyoxalase activity assay with phenylglyoxal as substrate; format: biochemical
Summary of the method: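 Recombinant DJ-1 0.5 μM with phenylglyoxal 2 μM in 100 mM potassium phosphate pH 7.0, 1% DMSO; compound 1.0 nM–30 μM. Initial velocities were taken from the loss of absorbance at 250 nm. Activity was expressed as the velocity ratio with versus without inhibitor, and sigmoidal fits gave the inhibition constant.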

Human DJ-1 [5] = molecular target: T1, Human DJ-1; assay: Binding affinity and thermodynamics by ITC
Summary of the method: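 Recombinant human DJ-1 (E. coli-expressed) dialysed into PBS to remove DTT; compounds in the same PBS with 5% DMSO. Titrations at 25 °C with protein in the cell and compound in the syringe: DJ-1 20 μM against compound 200 μM (muteins: protein 100 μM, compound 1 mM). Isotherms fitted to a one-site binding model.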

ΔTM, thermal stabilization with respect to the unbound protein (Human DJ-1 [1]): 1.8 °C
intensity of a protein modified with CML (DJ-1 in HeLa cells [2]): clearly increases
stabilization of the soluble form of DJ-1 in cells (DJ-1 in HeLa cells [3]): concentration-dependent stabilization
IC50 (Human DJ-1 [4]): 13 µM
Kd (Human DJ-1 [5]): 3.2 ± 0.1 µM
enthalpic efficiency (EE) (Human DJ-1 [5]): 1.1 kcal/mol
ΔH of binding (Human DJ-1 [5]; ITC, 25 °C): -11.6 ± 0.1 kcal/mol
−TΔS of binding (Human DJ-1 [5]; ITC, 25 °C): 4.1 kcal/mol
Compound: O=C1Nc2ccccc2C1=O [compound 1, 1H-indole-2,3-dione]
intensity of bands of proteins modified with CML compared with DMSO control (DJ-1 in HEK293 cells): increased significantly
